Where “and” joins values, the source holds several entries; their conditions need not be identical. Equal entries are not always repeated. Calls of active or inactive are those of the source. The rule behind the calls is not given here.
Columns and labels:
[1] = molecular target: T1, Sodium-dependent serotonin transporter (Rattus norvegicus, UniProt P31652); assay: Inhibitory concentration required to inhibit serotonin transporter 5-HTT was determined by using [3H]paroxetine radioligand
Method in brief: (§1)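 Competition binding at the 5-HTT with 0.2 nM [3H]paroxetine (final concentration). Other procedures follow earlier published methods.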

[2] = system: Mus musculus; assay: Percent change from vehicle in locomotor activity in mice at 10 mg/kg (ip) in 1 h; assay type: functional
[3] = system: Mus musculus; assay: Percent change from vehicle in locomotor activity in mice at 30 mg/kg (ip) in 2 h; assay type: functional
[4] = system: Mus musculus; assay: Percent change in locomotor activity in mice at 3 mg/kg i.p. in 4 h.; assay type: functional; conditions: route intraperitoneal
Method in brief: (§2)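 Mice habituated 1/2 h to photocell activity chambers, then injected ip with compound homogenized in 0.5% methyl cellulose (10 mL/kg); vehicle controls; N = 5 or 6 per dose. Photobeam interruptions recorded in 10-min bins for 4 h, grouped into 1-h bins; one-way ANOVA with Newman-Keuls post hoc test (p < 0.05).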

[5] = molecular target: T2, Norepinephrine transporter (Rattus norvegicus, UniProt Q9WTR4); assay: Binding affinity towards norepinephrine transporter was determined using [3H]nisoxetine radioligand.
T2 sequence (Q9WTR4 whole entry): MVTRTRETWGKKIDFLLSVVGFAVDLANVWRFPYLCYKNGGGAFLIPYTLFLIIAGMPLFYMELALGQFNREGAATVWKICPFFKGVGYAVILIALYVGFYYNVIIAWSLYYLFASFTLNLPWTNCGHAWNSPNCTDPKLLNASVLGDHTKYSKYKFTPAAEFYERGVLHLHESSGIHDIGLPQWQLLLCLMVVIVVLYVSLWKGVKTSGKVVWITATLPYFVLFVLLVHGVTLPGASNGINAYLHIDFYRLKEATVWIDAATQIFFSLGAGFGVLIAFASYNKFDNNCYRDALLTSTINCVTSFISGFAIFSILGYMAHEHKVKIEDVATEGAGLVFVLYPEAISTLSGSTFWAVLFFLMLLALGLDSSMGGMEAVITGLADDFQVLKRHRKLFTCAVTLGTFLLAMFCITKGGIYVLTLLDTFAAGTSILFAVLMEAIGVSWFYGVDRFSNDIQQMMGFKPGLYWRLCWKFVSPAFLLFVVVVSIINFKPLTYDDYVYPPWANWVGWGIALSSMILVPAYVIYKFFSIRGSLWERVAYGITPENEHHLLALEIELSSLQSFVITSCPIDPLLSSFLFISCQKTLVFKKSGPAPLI
Method in brief: (§3)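 Competition binding at the NET with 0.5 nM [3H]nisoxetine (final concentration). Other procedures follow earlier published methods.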

[6] = organism: Mus musculus; assay: Hour 1 ratio to cocaine was determined for locomotor activity in mice; assay type: functional
[7] = organism: Mus musculus; assay: Effective dose for locomotor activity in mice in the peak hour.; assay type: functional
[8] = system: Rattus norvegicus; assay: Drug discrimination effect of compound in rats, expressed as percent of rats choosing the cocaine lever at dose 17 mg/kg (ip); assay type: functional
[9] = system: Mus musculus; assay: Percent change from vehicle in locomotor activity in mice at 10 mg/kg (ip) in 2 h; assay type: functional
[10] = system: Mus musculus; assay: Percent change from vehicle in locomotor activity in mice at 30 mg/kg (ip) in 3 h; assay type: functional
[11] = system: Rattus norvegicus; assay: Drug discrimination effect of compound in rats, expressed as percent of rats choosing the cocaine lever at dose 1.7 mg/kg (ip); assay type: functional
[12] = system: Rattus norvegicus; assay: Drug discrimination effect of compound in rats, expressed as percent of rats choosing the cocaine lever at dose 10 mg/kg (ip); assay type: functional
[13] = system: Mus musculus; assay: Percent change from vehicle in locomotor activity in mice at 10 mg/kg (ip) in 4 h; assay type: functional
[14] = molecular target: T2, Norepinephrine transporter; assay: Inhibition of norepinephrine transporter (NET) determined using [3H]nisoxetine radioligand.; method in brief: as §3
[15] = system: Mus musculus; assay: Percent change in locomotor activity in mice at 3 mg/kg i.p. in 2 h.; assay type: functional; conditions: route intraperitoneal; method in brief: as §2
[16] = molecular target: Sodium-dependent dopamine transporter (Rattus norvegicus, UniProt P23977); assay: Inhibitory concentration required to inhibit dopamine transporter DAT was determined by using [3H]WIN-35428 radioligand
Sequence of Sodium-dependent dopamine transporter (P23977 whole entry): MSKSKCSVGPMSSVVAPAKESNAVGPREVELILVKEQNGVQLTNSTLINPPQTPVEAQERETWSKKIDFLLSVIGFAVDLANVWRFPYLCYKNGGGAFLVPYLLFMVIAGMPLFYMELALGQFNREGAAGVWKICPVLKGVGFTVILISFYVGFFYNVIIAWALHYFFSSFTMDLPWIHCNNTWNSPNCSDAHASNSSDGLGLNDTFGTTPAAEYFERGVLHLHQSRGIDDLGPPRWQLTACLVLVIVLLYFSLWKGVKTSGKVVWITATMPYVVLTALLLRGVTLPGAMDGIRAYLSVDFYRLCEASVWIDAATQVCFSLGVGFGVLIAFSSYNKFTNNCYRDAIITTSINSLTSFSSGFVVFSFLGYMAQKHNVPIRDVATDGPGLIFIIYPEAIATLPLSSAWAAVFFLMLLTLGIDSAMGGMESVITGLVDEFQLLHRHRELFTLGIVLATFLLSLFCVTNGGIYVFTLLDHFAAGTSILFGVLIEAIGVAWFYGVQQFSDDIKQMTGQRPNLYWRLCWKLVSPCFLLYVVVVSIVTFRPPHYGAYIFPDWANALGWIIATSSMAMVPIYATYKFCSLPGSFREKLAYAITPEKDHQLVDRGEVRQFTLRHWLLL
Method in brief: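 Competition binding at the DAT with 0.5 nM [3H]WIN35,428 (final concentration). Other procedures follow earlier published methods.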

[17] = system: Mus musculus; assay: Percent change from vehicle in locomotor activity in mice at 10 mg/kg (ip) in 3 h; assay type: functional
[18] = system: Mus musculus; assay: Percent change from vehicle in locomotor activity in mice at 30 mg/kg (ip) in 4 h; assay type: functional
[19] = system: Mus musculus; assay: Percent change from vehicle in locomotor activity in mice at 30 mg/kg (ip) in 1 h; assay type: functional
[20] = system: Rattus norvegicus; assay: Drug discrimination effect of compound in rats, expressed as percent of rats choosing the cocaine lever at dose 5.6 mg/kg (ip); assay type: functional
[21] = system: Rattus norvegicus; assay: Effective dose for drug discrimination effect in rat (ip); assay type: functional
Method in brief: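 Cocaine-trained rat drug discrimination, FR10, 10-min sessions. Compound in 0.5% methyl cellulose given ip 15 min before session, usually to 7-8 rats per dose. Doses were raised from ≤20% to ≥80% cocaine-lever choice, capped at 30 mg/kg, >50% loss of pressing, or side effects.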

[22] = system: Mus musculus; assay: Percent change in locomotor activity in mice at 3 mg/kg i.p. in 3 h.; assay type: functional; conditions: route intraperitoneal; method in brief: as §2
[23] = system: Mus musculus; assay: Percent change in locomotor activity in mice at 3 mg/kg i.p. in 1 h.; assay type: functional; conditions: route intraperitoneal; method in brief: as §2
[24] = molecular target: T1, Sodium-dependent serotonin transporter; assay: Binding affinity towards serotonin transporter 5-HTT was determined using [3H]paroxetine radioligand.; method in brief: as §1
[25] = system: Rattus norvegicus; assay: Drug discrimination effect of compound in rats, expressed as percent of rats choosing the cocaine lever at dose 30 mg/kg (ip); assay type: functional
[26] = system: Mus musculus; assay: Percent change in locomotor activity in mice at 1 mg/kg i.p. in 4 h.; assay type: functional; conditions: route intraperitoneal; method in brief: as §2
[27] = system: Mus musculus; assay: Percent change from vehicle in locomotor activity in mice at 0.1 mg/kg (ip) in 1 h; assay type: functional
[28] = system: Mus musculus; assay: Percent change from vehicle in locomotor activity in mice at 0.3 mg/kg (ip) in 2 h; assay type: functional
[29] = system: Mus musculus; assay: Percent change from vehicle in locomotor activity in mice at 0.3 mg/kg (ip) in 4 h; assay type: functional
[30] = system: Mus musculus; assay: Percent change in locomotor activity in mice at 1 mg/kg i.p. in 2 h.; assay type: functional; conditions: route intraperitoneal; method in brief: as §2
[31] = system: Mus musculus; assay: Percent change from vehicle in locomotor activity in mice at 0.3 mg/kg (ip) in 3 h; assay type: functional
[32] = system: Mus musculus; assay: Percent change locomotor activity in mice at 1 mg/kg i.p. in 3 h.; assay type: functional; conditions: route intraperitoneal; method in brief: as §2
[33] = system: Rattus norvegicus; assay: Drug discrimination effect of compound in rats, expressed as percent of rats choosing the cocaine lever at dose 0.1 mg/kg (ip); assay type: functional
[34] = system: Mus musculus; assay: Percent change from vehicle in locomotor activity in mice at 0.3 mg/kg (ip) in 1 h; assay type: functional
[35] = system: Mus musculus; assay: Percent change from vehicle in locomotor activity in mice at 0.1 mg/kg (ip) in 2 h; assay type: functional
[36] = system: Rattus norvegicus; assay: Drug discrimination effect of compound in rats, expressed as percent of rats choosing the cocaine lever at dose 0.3 mg/kg (ip); assay type: functional
[37] = system: Rattus norvegicus; assay: Drug discrimination effect of compound in rats, expressed as percent of rats choosing the cocaine lever at dose 0.17 mg/kg (ip); assay type: functional
[38] = system: Mus musculus; assay: Percent change in locomotor activity in mice at 1 mg/kg i.p. in 1 h.; assay type: functional; conditions: route intraperitoneal
[39] = system: Mus musculus; assay: Percent change from vehicle in locomotor activity in mice at 0.1 mg/kg (ip) in 3 h; assay type: functional
[40] = system: Mus musculus; assay: Percent change from vehicle in locomotor activity in mice at 0.1 mg/kg (ip) in 4 h; assay type: functional
[41] = system: Rattus norvegicus; assay: Drug discrimination effect of compound in rats, expressed as percent of rats choosing the cocaine lever at dose 1 mg/kg (ip); assay type: functional
[42] = system: Rattus norvegicus; assay: Drug discrimination effect of compound in rats, expressed as percent of rats choosing the cocaine lever at dose 0.56 mg/kg (ip); assay type: functional
[43] = organism: Mus musculus; assay: Effective dose was evaluated for locomotor activity in mice in the peak hour; No stimulation; assay type: functional, organism-based
[44] = system: Rattus norvegicus; assay: Drug discrimination effect of compound in rats, expressed as percent of rats choosing the cocaine lever at dose 3 mg/kg (ip); assay type: functional

T1 sequence (P31652 whole entry): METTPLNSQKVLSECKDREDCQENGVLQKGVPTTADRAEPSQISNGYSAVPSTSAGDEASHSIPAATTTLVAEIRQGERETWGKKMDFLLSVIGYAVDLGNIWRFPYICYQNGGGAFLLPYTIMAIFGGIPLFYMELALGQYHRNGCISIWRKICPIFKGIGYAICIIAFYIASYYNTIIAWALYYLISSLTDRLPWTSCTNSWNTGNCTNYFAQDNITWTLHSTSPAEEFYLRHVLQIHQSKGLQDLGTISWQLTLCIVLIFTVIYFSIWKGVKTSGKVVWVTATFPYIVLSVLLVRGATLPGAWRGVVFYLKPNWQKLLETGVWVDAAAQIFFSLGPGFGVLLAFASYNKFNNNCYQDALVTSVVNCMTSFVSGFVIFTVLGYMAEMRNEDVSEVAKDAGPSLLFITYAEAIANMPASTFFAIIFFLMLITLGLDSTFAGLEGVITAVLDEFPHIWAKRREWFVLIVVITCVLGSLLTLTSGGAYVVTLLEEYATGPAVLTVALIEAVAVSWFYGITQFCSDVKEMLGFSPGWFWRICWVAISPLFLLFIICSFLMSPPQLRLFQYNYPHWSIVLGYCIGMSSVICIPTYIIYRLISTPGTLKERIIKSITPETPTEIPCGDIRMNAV

Row | Compound | IC50 [1] [µM] | Change [2] [%] | Change [3] [%] | Change [4] [%] | Ki [5] [µM] | Ratio [6] | ED50 [7] [mg/kg] | Change [9] [%] | Change [10] [%] | Change [13] [%] | IC50 [14] [µM] | Change [15] [%] | IC50 [16] [µM] | Change [17] [%] | Change [18] [%] | Change [19] [%] | ED50 [21] [mg/kg] | Change [22] [%] | Change [23] [%] | Ki [24] [µM] | other results
1 | Cc1ccc(C2CC3CCC(C2c2cc(-c4ccc(F)cc4)no2)N3C)cc1 (stereo not given) | > 100 | 117 | 383 | 140 | 0.552 | 0.4 | 6.3 | 268 | 387 | 148 | 0.917 | 80 | 0.00645 | 84 | 179 | 192 | 7.27 | 148 | 105 | – | Drug discrimination effect [8]: 88%; Drug discrimination effect [11]: 0%; Drug discrimination effect [12]: 25%; Drug discrimination effect [20]: 25%
2 | COc1ccc(-c2cc(C3C(c4ccc(C)cc4)CC4CCC3N4C)on2)cc1 (stereo not given) | 4.03 | 187 | 235 | 30 | 0.455 | 0.6 | 12.8 | 115 | 430 | 34 | 0.756 | 32 | 0.00393 | 65 | 483 | 290 | 11 | 27 | 73 | 0.366 | Drug discrimination effect [8]: 43%; Drug discrimination effect [20]: 0%; Drug discrimination effect [25]: 83%
3 | Cc1cc(C2C(c3ccc(Cl)cc3)CC3CCC2N3C)on1 (stereo not given) | 0.572 | – | – | – | 0.109 | 1.2 | 0.2 | – | – | – | 0.181 | – | 0.00059 | – | – | – | 0.21 | – | – | 0.052 | Change [26]: 981%; Change [27]: 48%; Change [28]: 526%; Change [29]: 392%; Change [30]: 434%; Change [31]: 735%; Change [32]: 926%; Drug discrimination effect [33]: 0%; Change [34]: 354%; Change [35]: 92%; Drug discrimination effect [36]: 88%; Drug discrimination effect [37]: 25%; Change [38]: 543%; Change [39]: 38%; Change [40]: -23%
4 | CCc1cc(C2C(c3ccc(Cl)cc3)CC3CCC2N3C)on1 (stereo not given) | 3.09 | – | – | – | 0.072 | 2.1 | 0.4 | – | – | – | 0.12 | – | 0.0005 | – | – | – | 0.48 | – | – | 0.281 | Drug discrimination effect [41]: 71%; Change [26]: 778%; Change [27]: 82%; Change [28]: 505%; Change [29]: 208%; Change [30]: 1900%; Change [31]: 224%; Change [32]: 1708%; Change [34]: 284%; Change [35]: 224%; Drug discrimination effect [36]: 0%; Drug discrimination effect [42]: 75%; Change [38]: 954%; Change [39]: 184%; Change [40]: 103%
5 | Cc1ccc(C2CC3CCC(C2c2cc(-c4ccc(Cl)cc4)no2)N3C)cc1 (stereo not given) | > 100 | -1 | 38 | -1 | 3.99 | – | – | -3 | 79 | -20 | 6.98 | 39 | 0.00874 | -45 | 52 | -26 | – | 7 | 30 | – | Drug discrimination effect [41]: 0%; ED50 [43]: inactive; Change ([26]; 1 mg/kg): 24% and 27%; Change [28]: -20%; Change [29]: 45%; Change [31]: -58%; Change [32]: 33%; Drug discrimination effect [12]: 0%; Change [34]: -35%; Drug discrimination effect [44]: 13%; Drug discrimination effect [25]: 0%; Change [38]: 5%

Reference: ChEMBL document CHEMBL1148376, “Synthesis, monoamine transporter binding properties, and behavioral pharmacology of a series of 3beta-(substituted phenyl)-2beta-(3'-substituted isoxazol-5-yl)tropanes” (J Med Chem, 2004)
